EWS-Fli block: EWS/Fli-driven NR0B1 reporter inhibitors, primary screen, A673 cells, NR0B1 luciferase, luminescence, MLPCN library; hit rate 0.67% among 350,000; viability-normalised; AID 651661, 2012; inhibition, % at 12.6 µM;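 active = mean inhibition of at least 50% after viability correction, with every replicate also passing that limit; inconclusive = mean reaches 50% but only one of two replicates passes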;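 note: firefly luciferase signal divided by Alamar Blue viability fluorescence both relative to DMSO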
LGR2 inh: inhibitors of bursicon-induced LGR2 CRE-luciferase signal, primary screen, cell-based, HEK293, CRE-luciferase reporter, bursicon stimulation; Drosophila bursicon receptor LGR2 (rickets); bursicon-stimulated, 4 h; inhibition, % at 9.99 µM; hit rate 0.35% among 380,000; AID 720647, 2013;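 active = drop in luminescence signal, shown as inhibition above about 50% in the replicate tests, limit read from the data, passing the limit was not always enough; inconclusive = probably only some replicates passing the limit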;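 note: agonist challenge used bursicon conditioned medium at about half maximal strength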
E-sel inducer: E-selectin induction in HUVECs, primary screen, imaging, HUVEC, immunofluorescence imaging, single point; hit rate 0.37% among 260,000; AID 686992, 2013; P16581; activation, % at 7.58 µM; normalized: neutral wells 0, TNF-alpha wells 100;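 active = mean E-selectin-positive cell signal at least 10% of the positive control, reached in at least 60% of replicates, without over 20% cell loss; inconclusive = no rule given, readout overlaps actives, possibly toxicity-flagged; inactive = the rest, including those meeting only one limit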
Target sequence (P16581 whole entry, looked up): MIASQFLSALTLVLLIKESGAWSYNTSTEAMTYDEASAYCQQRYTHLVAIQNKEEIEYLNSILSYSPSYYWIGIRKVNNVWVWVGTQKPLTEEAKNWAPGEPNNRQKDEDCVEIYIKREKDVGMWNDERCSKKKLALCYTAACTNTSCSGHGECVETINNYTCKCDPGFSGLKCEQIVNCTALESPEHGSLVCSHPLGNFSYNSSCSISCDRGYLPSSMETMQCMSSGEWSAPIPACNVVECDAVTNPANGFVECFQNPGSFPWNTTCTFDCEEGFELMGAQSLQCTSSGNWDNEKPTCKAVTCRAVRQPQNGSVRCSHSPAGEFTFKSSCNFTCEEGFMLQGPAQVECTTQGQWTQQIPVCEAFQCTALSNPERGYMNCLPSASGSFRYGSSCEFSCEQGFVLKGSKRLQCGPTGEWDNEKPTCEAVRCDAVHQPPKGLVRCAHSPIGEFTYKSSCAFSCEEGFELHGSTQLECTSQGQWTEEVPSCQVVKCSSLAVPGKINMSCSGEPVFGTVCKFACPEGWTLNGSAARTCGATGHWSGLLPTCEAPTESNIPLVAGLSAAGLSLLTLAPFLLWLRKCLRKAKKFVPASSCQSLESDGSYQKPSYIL
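Test system – human umbilical vein endothelial cells (HUVEC), E-selectin induction · Input – 3,000 HUVEC seeded per well · Buffer or medium – EGM-2, gelatin · Compound dosing – single-point compound dose · Detection – immunofluorescence imaging · Measure – percent E-selectin-positive cells · Controls – TNF-alpha high, DMSO low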
rRNA inh HTS: reduced GFP signal of wild-type E. coli, primary screen, bacterial rRNA inhibitor project, GFP/RFP fluorescence, OD600, single point | AID 720706, 2013 | E. coli WT GFP vs humanized-ribosome RFP mutants, 24 h; active compounds read low; DMSO median 0, no signal -100 | hit rate 1.6% among 350,000 | GFP signal change (wild-type ribosome), % (test concentration not listed);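 active = significant combined selectivity score with lowered wild-type GFP, culture density cut under 30%, mutant RFP and density less affected; inactive = any of these conditions unmet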
AID977621: growth inhibition of wild-type GFP E. coli, dose response, H69 mutant RFP, cherry-pick | E. coli wild-type GFP strain growth, fluorescence, 24 h | shares compounds with rRNA inh HTS | 1,900 tested, under 10 active | activity change, negative = inhibition at 50 µM | AID 977621, 2014;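 active = Wild-type ribosome reporter drop at least double the humanized mutant ribosome reporter drop, growth loss under a set limit; inconclusive = no clear call, values can overlap the other calls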;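 note: wild-type GFP and H69 mutant RFP strains grown together 50/50 in each well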
AID977628: E. coli growth inhibition, wild-type GFP versus h24 humanized RFP strain, dose response, h24 mutant RFP vs wild-type GFP, cherry-pick; shares compounds with rRNA inh HTS; E. coli WT GFP strain growth, fluorescence, 24 h; activity change, negative = inhibition at 50 µM; 1,900 tested, under 10 active; AID 977628, 2014;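 active = compound lowering the normal-ribosome reporter at least twice as much as the humanized-ribosome reporter, growth loss under a set limit; inconclusive = no clear call, values can overlap the other calls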;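 note: wild-type GFP and h24 humanized RFP strains co-cultured 1 to 1 per well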
* = called active by the depositor; ? = inconclusive; nt = no result given. This is a sample that favours compounds with a hit; in the whole collection about 2.4% have one here.

SMILES	EWS-Fli block	LGR2 inh	E-sel inducer	rRNA inh HTS	AID977621	AID977628
O=C(CSc1nnc(-c2cccnc2)s1)Nc1ccccc1	-4	7	nt	3	nt	nt
Cn1cnc(S(=O)(=O)N[C@@H]2CC[C@@H](CC(=O)Nc3ccc(-c4ccccc4)cc3)O[C@@H]2CO)c1	2	8	0	0	nt	nt
N=c1oc2ccccc2cc1C(=O)Nc1ccc(F)cc1	26	9	nt	-1	nt	nt
CCOC(=O)C1NN=C(C(=O)c2ccccc2)C1c1ccc(OC)cc1 (stereo not given)	10	-19	nt	-25*	-9	-6.3
O=c1oc2ccccc2cc1-c1ccc(O)cc1	-48	nt	-2	nt	nt	nt
CC(=O)N1Cc2cc(C(=O)NCC(F)(F)F)nc(-c3cccc(-c4cccnc4)c3)c2[C@H]1CCO	3	2	0	-2	nt	nt
CCCCNC(=S)N/N=C/c1cccc(OCC)c1O	-5	-33	nt	18	nt	nt
Cc1cc(N2C(=O)C(O)=C(C(=O)c3cc4ccccc4o3)C2c2cccc(Cl)c2)no1 (stereo not given)	nt	13	0	-2	nt	nt
Nc1[nH]c(C(=O)c2ccccc2)c(-c2ccc(Br)cc2)c1C(=O)c1ccccc1	12	0	0	nt	nt	nt
COc1cccc(CC(=O)OC(C)C(=O)NCc2ccc3c(c2)OCO3)c1 (stereo not given)	-2	1	0	-31*	?	?
c1cncc(-c2nc3cc4ccccc4cc3[nH]2)c1	-100	-24	nt	-26*	-3.1	nt
Cc1onc(-c2ccccc2)c1C(=O)Oc1ccccc1	2	-11	3	-29*	-3.3	-3
COc1cc(OC)c(NS(=O)(=O)c2cccc(C(=O)OCC(=O)NCC3CCCO3)c2)cc1Cl (stereo not given)	-4	13	nt	-23*	-17	-12
O=C(C[C@H]1CC[C@@H]2[C@H](COC[C@H](O)CN2Cc2ccc(Oc3ccccc3)cc2)O1)Nc1nccs1	5	-10	0	-53	nt	nt
O=C(C[C@@H]1CC[C@@H]2[C@H](COC[C@H](O)CN2C(=O)Nc2ccc(Cl)cc2)O1)NCc1ccncn1	-8	-9	0	-22*	-5.3	?
C[C@H]1CN([C@@H](C)CO)C(=O)Cc2cc(NC(=O)Nc3cccc4ccccc34)ccc2O[C@H]1CN(C)Cc1ccc(C(F)(F)F)cc1	-2	14	nt	0	nt	nt
CCCOc1ccc(NC(=O)CC2C(=O)N(CC)C(=S)N2CCCN2CCN(Cc3ccccc3)CC2)cc1 (stereo not given)	17	14	0	-14	nt	nt
CCN(C(=O)COC(=O)c1cn(-c2ccccc2)nc1-c1ccccc1)C1CCS(=O)(=O)C1 (stereo not given)	-6	-8	3	-39*	-24	-12
CC(=O)Oc1ccc(N(C(C)=O)S(=O)(=O)c2ccc(Cl)cc2)c2ccccc12	-10	-20	nt	-23*	-13	?
Cc1ccc(NC(=O)COC(=O)c2ccc(OC(F)F)cc2)cc1S(=O)(=O)N1CCCCC1	3	-7	nt	-7	nt	nt
CCCNC(=O)Nc1ccc2c(c1)C(=O)N(C)[C@H]1CC[C@H](CC(=O)NCCCN(C)C)O[C@H]1CO2	-48	-12	0	2	nt	nt
CCC1(C(=O)OC)CCc2c(cc(OC)c3ccccc23)C1=O (stereo not given)	12	2	0	-27*	-6.5	-12
C[C@H]1CN([C@@H](C)CO)S(=O)(=O)c2ccc(-c3cccc(C#N)c3)cc2O[C@@H]1CN(C)C(=O)Nc1cc(F)ccc1F	-3	-7	0	-6	nt	nt
CCN1C(=O)C(CC(=O)Nc2ccc(F)cc2)N(CCCN2CCN(c3ccc(F)cc3)CC2)C1=S (stereo not given)	19	2	5	-53*	-4.8	?
CC(C)NC(=O)CN1C(=O)c2ccccc2S1(=O)=O	20	20	nt	16	nt	nt
SMILES	EWS-Fli block	LGR2 inh	E-sel inducer	rRNA inh HTS	AID977621	AID977628
O=C(Cc1ccccc1)N1CC[C@@H]2[C@H]1c1cc(Br)ccc1N[C@@H]2CO	-5	28	-1	-4	nt	nt
O=C(NCCCn1ccnc1)c1sc2cc([N+](=O)[O-])ccc2c1Cl	-29	-13	0	-16*	-17	-18
COc1ccc(C#Cc2ccc([C@H]3[C@@H](CO)N4CCCCN(C(=O)Nc5cccc(F)c5)C[C@H]34)cc2)cc1	29	-32	0	-48*	3.3	-14
CC1(CCC(=O)N2CCCC(N3CCN(c4ccc(F)cc4)CC3)C2)CC1 (stereo not given)	12	10	0	-25*	-3.1	?
CN1N=C2c3ccccc3CCC2C1c1ccc(F)cc1 (stereo not given)	-71	-73	0	-16*	-9.4	?
Cc1nn2c(C)c(C(=O)Nc3ccccc3)cnc2c1-c1ccccc1	3	13	3	-32*	8.6	-3.7
Cc1cccc(-c2nsc(SCC(=O)NCC3CCCO3)n2)c1 (stereo not given)	-13	-22	0	-22*	-3.1	1.9
Cc1noc(C)c1C(=O)N(CC(C)C)c1nc2ccccc2s1	2	-16	-1	0	nt	nt
C[C@@H]1CN([C@H](C)CO)S(=O)(=O)c2ccc(-c3ccc(F)cc3)cc2O[C@@H]1CN(C)C(=O)Nc1ccccc1F	13	27	0	-7	nt	nt
c1ccc2cc(N3CCCCC3)ccc2c1	-38	-37	0	8	nt	nt
COc1ccc(-n2ccnc2SCC(=O)NCc2ccccc2)c(OC)c1	7	-2	0	-25*	5.4	nt
CC1CCCN(C(=O)C(C)Nc2cc(Cl)ccc2N2CCOCC2)C1 (stereo not given)	-3	-36	0	-29*	?	nt
Nc1[nH]c(C(=O)c2ccccc2)c(-c2ccc(Br)cc2)c1C(=O)c1cccs1	-10	-2	nt	-34*	?	nt
CC(C)(C)CC(=O)Nc1ccccc1N1CCN(c2ccccc2)CC1	2	3	-2	-19*	-18	-14
Cc1ccc2oc(=O)n(CC(=O)OCCC(C)C)c2c1	-2	8	0	-18*	-14	-2.5
O=C(COC(=O)Cc1ccccc1F)Nc1ccc(Cl)cn1	-3	-19	nt	-18*	-12	?
CC(C)(C)c1ccc(C(CC(=O)O)NC(=O)Cc2ccc(Cl)cc2)cc1 (stereo not given)	14	-7	0	-24*	-15	?
CC(CCc1ccccc1)NC(=O)CNC(=O)COc1ccccc1 (stereo not given)	-1	7	1	-14*	-15	nt
C=CCn1c(C)cc(C(=O)COC(=O)CNC(=O)c2ccccc2)c1C	5	47	-1	-24*	-7.8	nt
C/C(=C/c1ccccc1)C(=O)N1CCC(C)CC1	-18	-2	0	-1	nt	nt

Screening results: PubChem, Broad Institute
